In ChEMBL document CHEMBL1955851, “Fatty acyl amide derivatives of doxorubicin: synthesis and in vitro anticancer activities” (Eur J Med Chem, 2011):
Calls of active or inactive are those of the source. The calls are words filed in the database; no cut-off is given here.

Legend:
[1] = tested on: HT-29; assay: Antiproliferative activity against human HT-29 cells assessed as growth inhibition at 1 uM after 120 hrs by spectrophotometry relative to control; format: functional; details: for inhibition of growth at 1 µM: HT-29, 120 h, read-out: GI
Method in brief: (§1)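 CellTiter 96 AQueous One (MTS) proliferation assay. Cells grown at 37 °C, 5% CO2, 10% FBS plus 1% penicillin-streptomycin. Medium was RPMI for CCRF-CEM and EMEM for MDA-MB-468, SK-OV-3 and HT-29. Compound at 1 μM in 4% DMSO, triplicate wells, incubated 24-120 h, then 1 h with reagent. A490 read. Survival % = (treated − medium)/(control − medium) × 100.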

[2] = tested on: CCRF-CEM; assay: Antiproliferative activity against human CCRF-CEM cells assessed as growth inhibition at 1 uM after 24 to 96 hrs by spectrophotometry; format: functional, cell-based; method in brief: as §1
[3] = tested on: SK-OV-3; assay: Antiproliferative activity against human SKOV3 cells assessed as growth inhibition at 1 uM after 24 to 96 hrs by spectrophotometry; format: functional, cell-based; method in brief: as §1
[4] = tested on: MDA-MB-468; assay: Antiproliferative activity against human MDA-MB-468 cells assessed as growth inhibition at 1 uM after 24 hrs by spectrophotometry; format: functional, cell-based; method in brief: as §1
[5] = n-Octanol-water partition coefficient, log P of the compound by shake flask method; format: physicochemical
Method in brief: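 Shake-flask method. 100 µg of derivative partitioned between 300 µL 1-octanol and 300 µL distilled water, shaken 30 min, phases left to separate. Each phase quantified by UV spectroscopy against a standard spectrum. P = octanol/water concentration ratio, reported as Log P. Mean of three runs.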

[6] = tested on: MDA-MB-468; assay: Antiproliferative activity against human MDA-MB-468 cells assessed as growth inhibition at 1 uM after 96 hrs by spectrophotometry relative to control; format: functional; details: MDA-MB-468, 96 h, read-out: GI; method in brief: as §1
[7] = tested on: SK-OV-3; assay: Antiproliferative activity against human SKOV3 cells assessed as growth inhibition at 1 uM after 96 hrs by spectrophotometry relative to control; format: functional; details: SK-OV-3, 96 h, read-out: GI; method in brief: as §1
[8] = tested on: CCRF-CEM; assay: Antiproliferative activity against human CCRF-CEM cells assessed as growth inhibition at 1 uM after 96 hrs by spectrophotometry relative to control; format: functional; details: read-out: GI; method in brief: as §1

Compound	growth inhibition (GI) [1]	growth inhibition (GI) [2]	growth inhibition (GI) [3]	growth inhibition (GI) [4]	logP [5]	inhibition of growth at 1 µM [6] [%]	inhibition of growth at 1 µM [1] [%]	inhibition of growth at 1 µM [7] [%]	inhibition of growth at 1 µM [8] [%]
CCCCCCCCCCCCCCCCCCCC(=O)N[C@H]1C[C@H](O[C@H]2C[C@](O)(C(=O)CO)Cc3c(O)c4c(c(O)c32)C(=O)c2c(OC)cccc2C4=O)O[C@@H](C)[C@H]1O	Active	inactive	Active	inactive	–	–	–	–	–
COc1cccc2c1C(=O)c1c(O)c3c(c(O)c1C2=O)C[C@@](O)(C(=O)CO)C[C@@H]3O[C@H]1C[C@H](NC(C)=O)[C@H](O)[C@H](C)O1	Active	inactive	Active	inactive	1.18	–	–	–	–
CCCCCCCCCCCC(=O)N[C@H]1C[C@H](O[C@H]2C[C@](O)(C(=O)CO)Cc3c(O)c4c(c(O)c32)C(=O)c2c(OC)cccc2C4=O)O[C@@H](C)[C@H]1O	–	inactive	–	inactive	–	38	64	58	–
CCSCCCCCCCCCCCC(=O)N[C@H]1C[C@H](O[C@H]2C[C@](O)(C(=O)CO)Cc3c(O)c4c(c(O)c32)C(=O)c2c(OC)cccc2C4=O)O[C@@H](C)[C@H]1O	–	inactive	–	inactive	–	–	–	–	–
CCCCCCCCCCCCCCCC(=O)N[C@H]1C[C@H](O[C@H]2C[C@](O)(C(=O)CO)Cc3c(O)c4c(c(O)c32)C(=O)c2c(OC)cccc2C4=O)O[C@@H](C)[C@H]1O	Active	inactive	Active	inactive	–	–	–	–	–
CCCCCCCCCC(=O)N[C@H]1C[C@H](O[C@H]2C[C@](O)(C(=O)CO)Cc3c(O)c4c(c(O)c32)C(=O)c2c(OC)cccc2C4=O)O[C@@H](C)[C@H]1O	Active	inactive	Active	inactive	–	–	–	–	–
CCCCCCCC(=O)N[C@H]1C[C@H](O[C@H]2C[C@](O)(C(=O)CO)Cc3c(O)c4c(c(O)c32)C(=O)c2c(OC)cccc2C4=O)O[C@@H](C)[C@H]1O	Active	inactive	Active	inactive	–	–	–	–	–
CCCCCCCCCCCCCCCCCC(=O)N[C@H]1C[C@H](O[C@H]2C[C@](O)(C(=O)CO)Cc3c(O)c4c(c(O)c32)C(=O)c2c(OC)cccc2C4=O)O[C@@H](C)[C@H]1O	Active	inactive	Active	inactive	–	–	–	–	–
CCCCCCCCCCCCCC(=O)N[C@H]1C[C@H](O[C@H]2C[C@](O)(C(=O)CO)Cc3c(O)c4c(c(O)c32)C(=O)c2c(OC)cccc2C4=O)O[C@@H](C)[C@H]1O	–	–	–	inactive	–	31	41	50	27
COc1cccc2c1C(=O)c1c(O)c3c(c(O)c1C2=O)C[C@@](O)(C(=O)CO)C[C@@H]3O[C@H]1C[C@H](N)[C@H](O)[C@H](C)O1 [DOXORUBICIN]	–	–	–	–	0.6	–	–	–	–
